Source: ChEMBL document CHEMBL5705894, “SB1518, a novel macrocyclic pyrimidine-based JAK2 inhibitor for the treatment of myeloid and lymphoid malignancies” (Leukemia, 2011)
Activity calls are given as the source filed them. The calls are words filed in the database; no cut-off is given here.

Assays:
[1] = Induction of apoptosis in human EPC cells derived from polycythemia vera patients assessed as activation of caspase-3/7 level incubated for 16 hrs; format: toxicity, cell-based; settings: Homo sapiens, EPC
[2] = Cytotoxicity against human EPC cells derived from polycythemia vera patients assessed as inhibition of cell viability incubated for 48 hrs by CellTiterGlo assay; format: toxicity, cell-based
Method in brief: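 Erythroid progenitors expanded from PBMCs of PV patients or normal volunteers using a 2-step protocol. On day 12 of expansion, cells were exposed to compound for 48 h and viability was read by CellTiter-Glo. Day-12 cells were phenotyped by CD71/CD235A flow staining.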

[3] = test system: Tyrosine-protein kinase JAK2 (Homo sapiens), O60674 [V617F]; settings: SET2, dose 1000.0 nM, time 3.0 hrs
Tyrosine-protein kinase JAK2 (Homo sapiens), O60674 [V617F], sequence (O60674 whole entry V617F): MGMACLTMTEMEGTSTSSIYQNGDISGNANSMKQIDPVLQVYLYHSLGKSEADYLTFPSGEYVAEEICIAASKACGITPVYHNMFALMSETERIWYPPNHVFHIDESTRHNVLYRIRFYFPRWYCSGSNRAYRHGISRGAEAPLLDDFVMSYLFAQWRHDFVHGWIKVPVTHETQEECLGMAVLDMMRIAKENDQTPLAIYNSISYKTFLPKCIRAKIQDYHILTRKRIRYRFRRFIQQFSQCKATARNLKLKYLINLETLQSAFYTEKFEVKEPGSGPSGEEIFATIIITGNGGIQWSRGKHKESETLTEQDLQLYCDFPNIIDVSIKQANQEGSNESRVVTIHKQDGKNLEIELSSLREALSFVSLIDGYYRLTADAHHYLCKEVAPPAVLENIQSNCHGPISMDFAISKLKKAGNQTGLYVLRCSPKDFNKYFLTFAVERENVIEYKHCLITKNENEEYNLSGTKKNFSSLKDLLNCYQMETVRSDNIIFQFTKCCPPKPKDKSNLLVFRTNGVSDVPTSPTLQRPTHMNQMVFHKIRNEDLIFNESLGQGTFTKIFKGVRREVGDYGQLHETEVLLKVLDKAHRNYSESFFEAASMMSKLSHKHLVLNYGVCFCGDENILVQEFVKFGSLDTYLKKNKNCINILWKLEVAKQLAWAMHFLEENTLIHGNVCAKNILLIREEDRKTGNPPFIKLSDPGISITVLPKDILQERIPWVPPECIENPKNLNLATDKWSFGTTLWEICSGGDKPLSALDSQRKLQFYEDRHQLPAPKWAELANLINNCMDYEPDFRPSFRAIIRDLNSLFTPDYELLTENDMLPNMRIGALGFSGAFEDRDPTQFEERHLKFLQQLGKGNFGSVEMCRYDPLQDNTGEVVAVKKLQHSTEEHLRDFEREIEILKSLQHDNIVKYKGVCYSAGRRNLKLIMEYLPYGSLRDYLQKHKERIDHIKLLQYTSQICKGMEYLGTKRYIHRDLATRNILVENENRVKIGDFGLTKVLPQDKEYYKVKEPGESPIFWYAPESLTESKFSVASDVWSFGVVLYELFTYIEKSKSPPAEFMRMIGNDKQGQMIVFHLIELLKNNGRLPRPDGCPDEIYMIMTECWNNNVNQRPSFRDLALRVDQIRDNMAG

CHL-1 = test: Antiproliferative activity against human CHL-1 cells assessed as inhibition of cell viability incubated for 48 hrs by CellTiterGlo assay; format: functional, cell-based; settings: CHL-1, 48 h
Method in brief: (§1)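 Cells seeded at 30–50% confluency in 96-well plates, then treated the next day in triplicate at up to 10 μM for 48 h. Viability read by CellTiter-Glo luminescence. IC50 taken from fitted dose–response curves.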

PC-3 = test: Antiproliferative activity against human PC-3 cells assessed as inhibition of cell viability incubated for 48 hrs by CellTiterGlo assay; format: functional, cell-based; settings: PC-3, 48 h; method in brief: as §1
T47D = test: Antiproliferative activity against human T47D cells assessed as inhibition of cell viability incubated for 48 hrs by CellTiterGlo assay; format: functional, cell-based
Method in brief: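 Cells from ATCC, grown per supplier guidance, were seeded at 30–50% confluency and dosed the next day in triplicate at concentrations up to 10 μM for 48 h. Viability was read by luminescent ATP (CellTiter-Glo), and IC50 was fitted from dose–response curves.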

[4] = test system: Tyrosine-protein kinase JAK2 (Mus musculus), Q62120 [V617F]; test: Inhibition of JAK2 V617F mutant transfected in mouse BaF3 cells assessed as increased JAK2 phosphorylation at Y1007/8 at 8 to 1000 nM incubated for 3 hrs by Western blotting analysis; format: cell-based; settings: dose 8-1000 nM
Tyrosine-protein kinase JAK2 (Mus musculus), Q62120 [V617F], sequence (Q62120 as listed by the source): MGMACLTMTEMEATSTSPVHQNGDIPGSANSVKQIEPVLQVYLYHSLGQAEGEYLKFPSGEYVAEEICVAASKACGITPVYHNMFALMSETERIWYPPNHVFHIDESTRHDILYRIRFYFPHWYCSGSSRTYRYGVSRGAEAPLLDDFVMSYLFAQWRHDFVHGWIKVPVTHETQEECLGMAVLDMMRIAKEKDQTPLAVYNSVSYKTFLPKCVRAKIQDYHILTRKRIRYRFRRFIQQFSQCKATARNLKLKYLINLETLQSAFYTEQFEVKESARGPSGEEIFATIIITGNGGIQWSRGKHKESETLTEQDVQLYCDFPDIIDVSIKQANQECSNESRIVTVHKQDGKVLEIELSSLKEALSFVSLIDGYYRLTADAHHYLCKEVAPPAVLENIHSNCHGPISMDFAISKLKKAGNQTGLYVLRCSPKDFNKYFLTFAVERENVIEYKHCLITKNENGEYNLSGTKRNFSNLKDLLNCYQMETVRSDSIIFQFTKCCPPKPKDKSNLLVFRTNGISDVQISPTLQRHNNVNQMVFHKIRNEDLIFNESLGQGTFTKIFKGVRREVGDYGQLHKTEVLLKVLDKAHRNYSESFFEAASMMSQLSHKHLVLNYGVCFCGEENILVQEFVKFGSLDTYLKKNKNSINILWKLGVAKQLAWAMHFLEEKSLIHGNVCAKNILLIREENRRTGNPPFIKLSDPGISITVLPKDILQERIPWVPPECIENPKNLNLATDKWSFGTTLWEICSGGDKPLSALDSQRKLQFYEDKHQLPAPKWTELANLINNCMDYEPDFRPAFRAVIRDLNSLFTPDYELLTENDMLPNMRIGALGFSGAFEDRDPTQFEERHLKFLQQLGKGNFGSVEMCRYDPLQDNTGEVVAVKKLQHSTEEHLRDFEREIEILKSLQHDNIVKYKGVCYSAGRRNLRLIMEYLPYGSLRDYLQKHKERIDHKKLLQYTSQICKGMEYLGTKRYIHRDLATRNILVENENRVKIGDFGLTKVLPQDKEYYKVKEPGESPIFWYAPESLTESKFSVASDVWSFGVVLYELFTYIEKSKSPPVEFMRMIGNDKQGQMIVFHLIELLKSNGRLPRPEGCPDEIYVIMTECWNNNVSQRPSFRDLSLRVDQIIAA

[5] = test system: Tyrosine-protein kinase JAK2 (Homo sapiens), O60674 [V617F]; settings: SET2, dose 8-1000 nM, time 3.0 hrs
Jurkat E6.1 = test: Antiproliferative activity against human Jurkat E6.1 cells assessed as inhibition of cell viability incubated for 48 hrs by CellTiterGlo assay; format: functional, cell-based; settings: Jurkat E6.1, 48 h; method in brief: as §1
SNU-387 = test: Antiproliferative activity against human SNU-387 cells assessed as inhibition of cell viability incubated for 48 hrs by CellTiterGlo assay; format: functional, cell-based; settings: SNU-387, 48 h; method in brief: as §1
[6] = test system: Tyrosine-protein kinase JAK2 (Homo sapiens), O60674 [V617F]; settings: SET2, dose 8-1000 nM, time 3.0 hrs; remark: listed apart in the source
[7] = molecular target: Tyrosine-protein kinase JAK2 (Homo sapiens) (UniProt O60674); settings: HEK-293T, dose 8-1000 nM, time 3.0 hrs
Tyrosine-protein kinase JAK2 (Homo sapiens), sequence (O60674 whole entry): as the sequence (O60674 whole entry V617F) above, with F617V counted along it

MV4-11 = test: Antiproliferative activity against human MV4-11 cells harboring FLT3-ITD mutant assessed as inhibition of cell viability incubated for 48 hrs by CellTiterGlo assay; format: functional, cell-based; settings: MV4-11, 48 h; method in brief: as §1
MOLM-13 = test: Antiproliferative activity against human MOLM-13 cells harboring FLT3-ITD mutant assessed as inhibition of cell viability incubated for 48 hrs by CellTiterGlo assay; format: functional, cell-based; settings: MOLM-13, 48 h; method in brief: as §1
NCI-H322M = test: Antiproliferative activity against human NCI-H322M cells assessed as inhibition of cell viability incubated for 48 hrs by CellTiterGlo assay; format: functional, cell-based; method in brief: as §1
BaF3 = test: Antiproliferative activity against mouse BaF3 cells harboring JAK2 V617F mutant assessed as inhibition of cell viability incubated for 48 hrs by CellTiterGlo assay; format: functional, cell-based; settings: BaF3, 48 h; method in brief: as §1
[8] = molecular target: Tyrosine-protein kinase JAK2 (Homo sapiens) (UniProt O60674); settings: HEK-293T, dose 8-1000 nM, time 3.0 hrs; remark: listed apart in the source
[9] = test system: Tyrosine-protein kinase JAK2 (Homo sapiens), O60674 [V617F]; settings: HEL 92.1.7, dose 8-1000 nM, time 3.0 hrs
Mus musculus = test: In vivo inhibition of JAK2 V617F mutant in SCID Beige mouse xenografted with human SET2 cells assessed as decreased STAT5 phosphorylation at Y694 at 75 to 150 mg/kg, po administered for 18 days and measured after 3 hrs by Western blotting analysis; format: functional, organism-based; settings: dose 75-150 mg/kg, time 18.0 day
Method in brief: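 Subcutaneous SET-2 tumors in SCID beige mice. Single oral doses of 75 or 150 mg/kg were given at about 300 mm3 tumor size; in the chronic arm, dosing ran for 18 days. Tumors were collected 3 h post-dose, lysed, and immunoblotted for pJAK2 (Y1007/8) and pSTAT5.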

[10] = molecular target: Tyrosine-protein kinase JAK2 (Homo sapiens) (UniProt O60674); settings: HEK-293T, dose 8-1000 nM, time 3.0 hrs; remark: listed apart in the source
MKN-7 = test: Antiproliferative activity against human MKN-7 cells assessed as inhibition of cell viability incubated for 48 hrs by CellTiterGlo assay; format: functional, cell-based; settings: MKN-7, 48 h; method in brief: as §1
MCF7 = test: Antiproliferative activity against human MCF7 cells assessed as inhibition of cell viability incubated for 48 hrs by CellTiterGlo assay; format: functional, cell-based; settings: MCF7, 48 h; method in brief: as §1
Karpas-1106P [11] = test: Induction of cell cycle arrest in human KARPAS-1106P cells expressing JAK2 assessed as accumulation of cells at G0/1 phase incubated for 24 hrs by PI staining based flow cytometry; format: functional
Method in brief: (§2)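 Cells were fixed in 70% ice-cold ethanol and stained with propidium iodide, then analysed by flow cytometry for cell-cycle distribution.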

[12] = Antiproliferative activity against mouse 32D cells harboring JAK2 assessed as inhibition of cell viability incubated for 48 hrs by CellTiterGlo assay; format: functional, cell-based; method in brief: as §1
[13] = test system: Tyrosine-protein kinase JAK2 (Homo sapiens), O60674 [V617F]; settings: HEL 92.1.7, dose 1000.0 nM, time 3.0 hrs
[14] = test system: Tyrosine-protein kinase JAK2 (Mus musculus), Q62120 [V617F]; test: Inhibition of JAK2 V617F mutant expressed in mouse BaF3 cells assessed as reduction of STAT5 phosphorylation at Y694 by Western blotting analysis; format: cell-based
[15] = test system: Tyrosine-protein kinase JAK2 (Homo sapiens), O60674 [V617F]; settings: HEL 92.1.7, dose 8-1000 nM, time 3.0 hrs; remark: listed apart in the source
Karpas-1106P [16] = test: Induction of cell cycle arrest in human KARPAS-1106P cells expressing JAK2 assessed as decrease in accumulation of cells at S phase incubated for 24 hrs by PI staining based flow cytometry; format: functional; method in brief: as §2
MOLT-4 = test: Antiproliferative activity against human MOLT-4 cells assessed as inhibition of cell viability incubated for 48 hrs by CellTiterGlo assay; format: functional, cell-based; settings: MOLT-4, 48 h; method in brief: as §1
A549 = test: Antiproliferative activity against human A549 cells assessed as inhibition of cell viability incubated for 48 hrs by CellTiterGlo assay; format: functional, cell-based; settings: A549, 48 h; method in brief: as §1

Q: Which EC50 [1] does the source give for `C1=N/C2=N/c3ccc(OCCN4CCCC4)c(c3)COC/C=C/COCc3cccc(c3)C(=C1)N2` [PACRITINIB] here?
A: The EC50 was 224 nM.

Q: And the IC50 [2]?
A: Its IC50 is 260 nM.

Q: What about the inhibition [3] of the same molecule?
A: The inhibition was “Active”.

Q: And the IC50 (CHL-1)?
A: Its IC50 is 1400 nM.

Q: And the IC50 (PC-3)?
A: The IC50 was 770 nM.

Q: And the IC50 (T47D)?
A: The IC50 was 1280 nM.

Q: And the inhibition [4]?
A: Its inhibition is “Active”.

Q: What about the inhibition [5] of the same molecule?
A: The inhibition was “Active”.

Q: And the IC50 (Jurkat E6.1)?
A: Its IC50 is 839 nM.

Q: What about the IC50 (SNU-387) of the same molecule?
A: The IC50 was 2030 nM.

Q: What about the inhibition [6] of the same molecule?
A: Its inhibition is “Dose-Dependent Effect”.

Q: And the inhibition [7]?
A: The inhibition was “Dose-Dependent Effect”.

Q: What about the IC50 (MV4-11) of the same molecule?
A: Its IC50 is 47 nM.

Q: And the IC50 (MOLM-13)?
A: The IC50 was 67 nM.

Q: What about the IC50 (NCI-H322M) of the same molecule?
A: The IC50 was 2180 nM.

Q: What about the IC50 (BaF3) of the same molecule?
A: Its IC50 is 160 nM.

Q: What about the inhibition [8] of the same molecule?
A: Its inhibition is “Dose-Dependent Effect”.

Q: What about the inhibition [9] of the same molecule?
A: Its inhibition is “Dose-Dependent Effect”.

Q: And the Activity (Mus musculus)?
A: The Activity was “Active”.

Q: What about the inhibition [10] of the same molecule?
A: Its inhibition is “Dose-Dependent Effect”.

Q: What about the IC50 (MKN-7) of the same molecule?
A: The IC50 was 2040 nM.

Q: And the IC50 (MCF7)?
A: Its IC50 is 853 nM.

Q: And the Activity (Karpas-1106P [11])?
A: The Activity was “Dose-Dependent Effect”.

Q: What about the IC50 [12] of the same molecule?
A: The IC50 was 402 nM.

Q: And the inhibition [13]?
A: The inhibition was “Active”.

Q: And the inhibition [14]?
A: Its inhibition is “Active”.

Q: What about the inhibition [15] of the same molecule?
A: The inhibition was “Dose-Dependent Effect”.

Q: What about the Activity (Karpas-1106P [16]) of the same molecule?
A: The Activity was “Dose-Dependent Effect”.

Q: What about the IC50 (MOLT-4) of the same molecule?
A: Its IC50 is 750 nM.

Q: What about the IC50 (A549) of the same molecule?
A: Its IC50 is 2550 nM.
